# Source: PubChem
# UPR CHOP act: apoptotic UPR (CHOP) activation | CHO-CHOP luciferase reporter, luminescence; percent of tunicamycin response over DMSO baseline | activation, % at 10 µM | 0.34% of 330,000 active;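 active = at 10 µM dose, activation of 40% or more, normalized to positive control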;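 note: 100% = tunicamycin at 10 µg/mL and 0% = DMSO alone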
#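 assay system = CHO CHOP reporter cells | amount = 500 CHO-CHOP cells per well | buffer or medium = F12 with 10% FBS | incubation = 16-18 h cell attachment, then 6 h compound exposure, 37 °C | detection = luminescence read with Steady-Glo | read-out = percent activation relative to tunicamycin control | controls = tunicamycin high control, DMSO low control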
# UPR XBP1 act: activators of adaptive arm of unfolded protein response (XBP1); CHO-XBP1 luciferase reporter, IRE1-XBP1 UPR activation, luminescence; percent of tunicamycin response, DMSO as zero; AID 463104; 0.33% of 330,000 active; activation, % at 20 µM;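 active = versus positive control, 20 µM dose yields 30% or more activation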;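 note: 100% = tunicamycin at 10 µg/mL and 0% = DMSO only wells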
#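 Material: IRE1-XBP1 luciferase reporter CHO line / Quantity: one thousand reporter cells per well / Buffer or medium: F12 with 10% serum / Compound: 20 µM single concentration, DMSO 1% / Times: 6 h treatment, 37 °C / Detection: Steady-Glo luciferase glow luminescence, 10 min after reagent addition / Benchmarks: tunicamycin high, DMSO low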
# Mdm2-MdmX inh: human Mdm2/MdmX binding inhibition; inhibition, % at 8 µM; SaOS-2 split-luciferase Mdm2/MdmX complementation, luminescence; O15151+Q00987; 3% of 330,000 active;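 active = inhibition of at least 50% at 8 µM in the primary screen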
# Target sequence (O15151 whole entry, looked up): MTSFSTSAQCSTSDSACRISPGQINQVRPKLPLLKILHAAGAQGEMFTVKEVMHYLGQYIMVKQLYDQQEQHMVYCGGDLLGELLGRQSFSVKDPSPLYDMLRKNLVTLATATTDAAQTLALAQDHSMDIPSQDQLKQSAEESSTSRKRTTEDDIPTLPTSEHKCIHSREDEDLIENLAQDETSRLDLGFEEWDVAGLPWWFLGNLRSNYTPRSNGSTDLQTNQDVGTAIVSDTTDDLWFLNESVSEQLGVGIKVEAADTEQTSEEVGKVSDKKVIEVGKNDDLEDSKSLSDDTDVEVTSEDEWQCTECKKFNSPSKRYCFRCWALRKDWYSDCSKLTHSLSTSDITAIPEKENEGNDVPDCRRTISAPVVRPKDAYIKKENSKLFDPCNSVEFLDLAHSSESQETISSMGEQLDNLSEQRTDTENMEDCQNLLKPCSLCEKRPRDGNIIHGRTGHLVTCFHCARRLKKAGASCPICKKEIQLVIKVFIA
# Target sequence (Q00987 whole entry, looked up): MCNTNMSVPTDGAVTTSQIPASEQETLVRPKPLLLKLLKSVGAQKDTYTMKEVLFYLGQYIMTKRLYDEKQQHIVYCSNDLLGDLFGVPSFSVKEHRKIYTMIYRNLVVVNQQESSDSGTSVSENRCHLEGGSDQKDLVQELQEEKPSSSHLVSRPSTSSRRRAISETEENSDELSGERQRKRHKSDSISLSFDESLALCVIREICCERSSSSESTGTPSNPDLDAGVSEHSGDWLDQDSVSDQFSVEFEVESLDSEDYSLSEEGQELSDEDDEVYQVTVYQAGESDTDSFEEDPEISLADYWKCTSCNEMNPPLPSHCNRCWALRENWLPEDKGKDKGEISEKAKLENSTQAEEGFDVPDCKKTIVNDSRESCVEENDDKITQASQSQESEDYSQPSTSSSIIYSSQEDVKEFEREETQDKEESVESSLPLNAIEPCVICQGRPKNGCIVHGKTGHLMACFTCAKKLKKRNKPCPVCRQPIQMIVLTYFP
# CSC inhib: blocks cancer stem cells. 1.1% of 300,000 active. inhibition, % at 7.5 µM. cancer stem cell-like cells viability, luminescence; in the data active = inhibition above about 75%; tested in HMLE shEcad cells
# Beta cell apopt: blocks beta cell apoptosis | INS-1E cytokine-induced death, ATP luminescence, 48 h; percent of positive-control rescue, neutral wells zero | protection from apoptosis, % (test concentration not listed) | AID 435005 | 0.8% of 300,000 active;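 active = Every replicate reaches about 75%, or at least half do and their mean reaches it too, limit read from the data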;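 note: 0% = cytokine-treated negative control wells and 100% = positive control rescue; higher means more ATP so stronger rescue from cytokine killing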
# SKKanGAS inh: blocks kanamycin growth of S. pyogenes SKKanGAS strain; BacTiter-Glo, 6 h; inhibition, % at 7.5 µM; 1.3% of 300,000 active;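 active = mean replicate score, as percent of positive control median, at least 50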;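 note: strain carries kanamycin resistance gene driven by streptokinase promoter and grows in 40 µg/ml kanamycin; loss of luminescence reflects streptokinase promoter inhibition or plain growth inhibition; 0% = median of DMSO wells and 100% = positive control at its reference dose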
# XBP1 UPR conf: adaptive UPR (XBP1) activation, confirmed | shares compounds with UPR XBP1 act | CHO-XBP1 IRE1-XBP1 luciferase reporter, luminescence | activation, % at 20 µM | 63% of 1,000 active;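 active = reporter signal at least 30% of the positive control's activation in two or more of four replicate wells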;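 note: plate controls were DMSO negative control for no effect and tunicamycin 10 µg/mL positive control for full effect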
# The depositor's hits bear a star; / = no result shown. Shown are actives, neighbours in structure and some others; about 4.8% of the full set was active somewhere.
SMILES,UPR CHOP act,UPR XBP1 act,Mdm2-MdmX inh,CSC inhib,Beta cell apopt,SKKanGAS inh,XBP1 UPR conf
O=C(Nc1cccnc1)c1sc(Nc2ccccc2F)nc1-c1ccccc1,4,38*,48,-5,15,0,23
CC(Oc1ccc(C#N)cc1)C(=O)N1CC=C(c2ccccc2)CC1 (stereo not drawn),-1,0,22,28,2,/,/
CCOC(=O)c1nnc(-c2ccccc2)nc1NCc1ccccc1,1,-2,0,-8,-1,4,/
O=C(NC(=S)Nc1cccc(Cl)c1N1CCOCC1)c1cccs1,-3,3,26,-4,-5,13,/
Cc1cc(C)cc(-n2nnnc2SCC(=O)Nc2nc(-c3ccc(Cl)cc3)cs2)c1,0,34*,48,6,10,7,15
CC(=O)c1nn(-c2cccc(C)c2)cc1C(=O)c1cccc(Br)c1,-2,3,10,-9,2,-8,/
O=C1C=C(c2ccc(-c3ccccc3)cc2)C[C@@H](c2ccc(Cl)cc2)C1,0,-2,0,2,-8,/,/
COc1ccc(-c2cc(C(=O)Nc3cc(OC)cc(C(=O)Nc4cccc(C(F)(F)F)c4)c3)[nH]n2)cc1,29,37*,33,14,18,23,18
CCOC(=O)C1=C(C)N=C2SC(C(=O)OC)=CC(=O)N2C1c1ccc(F)cc1 (stereo not drawn),9,132*,22,/,/,-3,103*
NCCCC[C@H]1CNC(=O)C(=O)N1CCC12CC3CC(CC(C3)C1)C2,0,-1,11,2,-3,5,/
Cc1ccc(-c2cc(C(=O)N3CCN(c4ccccc4O)CC3)c3ccccc3n2)o1,4,38*,5,6,9,23,1
Cc1ccccc1OCc1nc(-c2ccc(NC(=O)c3ccc4c(c3)OCO4)cc2)no1,35,69*,48,28,17,-3,44*
CN(C)S(=O)(=O)c1cccc(NC(=O)COc2ccccc2C(=O)NCc2ccccc2)c1,1,-2,15,/,/,/,/
O=c1cc2oc3cc(O)c(O)cc3c(-c3ccccc3[N+](=O)[O-])c-2cc1O,-2,34*,49,95*,37,50*,35*
COc1ccccc1N/C(N)=N/c1nc(C)cc(C)n1,0,-2,-9,8,5,-5,/
O=[N+]([O-])c1ccccc1NC(=S)N/N=C/c1ccc(O)c(O)c1,21,37*,-18,39,-2,2,23
Cc1nc2sc3c(=O)[nH]nnc3c2c(C)c1Br,3,-3,5,-6,-8,8,/
CC1(C)C=Cc2cc3ccc(=O)oc3cc2O1,6,1,-39,-11,/,3,/
COC(=O)c1sccc1NC(=O)Nc1cccc(C)c1C,3,-1,20,-9,2,/,/
Cc1ccc(O)c(NC(=S)NC(=O)Cc2ccc(Cl)cc2)c1,-1,52*,11,3,10,-5,86*
CCc1ccc(NC(=O)CSc2nnc(-c3cnccn3)n2C)cc1,-1,-4,24,-12,1,0,/
Cc1nc2sc(C(=O)Nc3ccccc3)c(N)c2c(C)c1[N+](=O)[O-],39,91*,-52,-3,11,-16,19
O=C(Nc1ccc2c(c1)CCC2)c1ccc(F)cc1,4,-3,-232,12,8,-4,/
Cc1cc(C)c(C#N)c(SCC(=O)N2CCCCC2)n1,1,34*,5,/,-1,-4,0
Cc1ccc(S(=O)(=O)N(C)C)cc1NC(=O)C(C)N(C)Cc1sccc1C (stereo not drawn),0,-1,-6,16,0,-1,/
